Test results from ChEMBL document CHEMBL1151261, “Antineoplastic agents. 509: synthesis of fluorcombstatin phosphate and related 3-halostilbenes(1)” (J Nat Prod, 2005).
≈ marks a conversion by molar mass, not a printed value. Calls of active or inactive are those of the source. The rule behind the calls is not given here.

Key:
Micrococcus luteus = assay: Antimicrobial activity against Micrococcus luteus Presque Isle 456 at 64 ug/mL after 24 hrs by broth microdilution assay; assay type: functional, organism-based
In short: (§1)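 NCCLS bacterial broth microdilution (M7-A5). Overnight colonies diluted to about 5×10^5 CFU/mL final; 2-fold compound dilutions (DMSO stock) in cation-adjusted Mueller Hinton II broth; DMSO turbidity control; 35 °C without agitation, 24 h. MIC = lowest concentration with optically clear wells.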

Candida albicans = assay: Antimicrobial activity against Candida albicans ATCC 90028 at 64 ug/mL after 48 hrs by broth microdilution assay; assay type: functional, organism-based
In short: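 Yeast NCCLS broth microdilution (M27-A). Inoculum 0.5 to 2.5×10^3 CFU/mL; 2-fold dilutions in 0.165 M MOPS-buffered RPMI 1640, pH 7.0; compound from DMSO, DMSO-only turbidity control; 35 °C without agitation; read at 48 h (Candida). MIC = lowest concentration giving no visible growth.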

Staphylococcus aureus = assay: Antimicrobial activity against Staphylococcus aureus ATCC 29213 at 64 ug/mL after 24 hrs by broth microdilution assay; assay type: functional, organism-based; in short: as §1
[1] = system: Stenotrophomonas maltophilia; assay: Antimicrobial activity against Stenotrophomonas maltophilia ATCC 13637 at 64 ug/mL after 24 hrs by broth microdilution assay; assay type: functional, organism-based; in short: as §1
Enterococcus faecalis = assay: Antimicrobial activity against Enterococcus faecalis ATCC 29212 at 64 ug/mL after 24 hrs by broth microdilution assay; assay type: functional, organism-based; in short: as §1
Streptococcus pneumoniae = assay: Antimicrobial activity against Streptococcus pneumoniae ATCC 6303 at 64 ug/mL after 24 hrs by broth microdilution assay; assay type: functional, organism-based
In short: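 Streptococcus tested by NCCLS broth microdilution in cation-adjusted MHII broth with 3% lysed horse blood. Final inoculum about 5×10^5 CFU/mL; 2-fold compound dilutions from DMSO; DMSO turbidity control; 35 °C without agitation, 24 h. MIC = lowest concentration with no visible growth.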

Enterobacter cloacae = assay: Antimicrobial activity against Enterobacter cloacae ATCC 13047 at 64 ug/mL after 24 hrs by broth microdilution assay; assay type: functional, organism-based; in short: as §1
Cryptococcus neoformans = assay: Antimicrobial activity against Cryptococcus neoformans ATCC 90112 at 64 ug/mL after 72 hrs by broth microdilution assay; assay type: functional, organism-based
In short: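 Yeast NCCLS broth microdilution (M27-A). Inoculum 0.5 to 2.5×10^3 CFU/mL; 2-fold dilutions in 0.165 M MOPS-buffered RPMI 1640, pH 7.0; compound from DMSO, DMSO-only turbidity control; 35 °C without agitation; read at 72 h (Cryptococcus). MIC = lowest concentration giving no visible growth.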

Escherichia coli = assay: Antimicrobial activity against Escherichia coli ATCC 25922 at 64 ug/mL after 24 hrs by broth microdilution assay; assay type: functional, organism-based; in short: as §1
SF-268 = assay: Cytotoxicity against human SF268 cells after 48 hrs by sulforhodamine B assay; assay type: functional; conditions: SF-268, 48 h
In short: (§2)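 Human tumor lines exposed to compound for 48 h, then fixed with trichloroacetic acid and stained with sulforhodamine B (NCI standard protocol); optical density read on a microplate reader. GI50 is the concentration giving a 50% reduction in net protein increase, calculated from optical density data.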

DU-145 = assay: Cytotoxicity against human DU145 cells after 48 hrs by sulforhodamine B assay; assay type: functional; conditions: DU-145, 48 h; in short: as §2
P388 = assay: Cytotoxicity against mouse P388 cells after 48 hrs by Coulter particle counting; conditions: P388, 48 h, read-out: ED50 (the source's name)
KM-20L2 = assay: Cytotoxicity against human KM20L2 cells after 48 hrs by sulforhodamine B assay; assay type: functional; conditions: KM-20L2, 48 h; in short: as §2
NCI-H460 = assay: Cytotoxicity against human NCI-H460 cells after 48 hrs by sulforhodamine B assay; assay type: functional; conditions: NCI-H460, 48 h; in short: as §2
MCF7 = assay: Cytotoxicity against human MCF7 cells after 48 hrs by sulforhodamine B assay; assay type: functional; conditions: MCF7, 48 h; in short: as §2
BXPC-3 = assay: Cytotoxicity against human BxPC3 cells after 48 hrs by sulforhodamine B assay; assay type: functional; conditions: BXPC-3, 48 h; in short: as §2
Neisseria gonorrhoeae = assay: Antimicrobial activity against Neisseria gonorrhoeae ATCC 49226 after 24 hrs by broth microdilution assay; assay type: functional; conditions: ATCC 49226, 24 h
In short: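 Neisseria tested by NCCLS broth microdilution in gonococcal typing broth. Final inoculum about 5×10^5 CFU/mL; 2-fold compound dilutions from DMSO; DMSO turbidity control; 37 °C with 5% CO₂ without agitation, 24 h. MIC = lowest concentration with no visible growth.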

| Structure (SMILES) | Activity (Micrococcus luteus) | Activity (Candida albicans) | Activity (Staphylococcus aureus) | Activity [1] | Activity (Enterococcus faecalis) | Activity (Streptococcus pneumoniae) | Activity (Enterobacter cloacae) | Activity (Cryptococcus neoformans) | Activity (Escherichia coli) | GI50 (SF-268) | GI50 (DU-145) | EC50 (P388) | GI50 (KM-20L2) | GI50 (NCI-H460) | GI50 (MCF7) | GI50 (BXPC-3) | MIC (Neisseria gonorrhoeae) |
| --- | --- | --- | --- | --- | --- | --- | --- | --- | --- | --- | --- | --- | --- | --- | --- | --- | --- |
| COc1ccc(/C=C\c2cc(F)c(OC)c(OC)c2)cc1OP(=O)(O)O | inactive | inactive | inactive | inactive | inactive | inactive | inactive | inactive | inactive |  |  |  |  |  |  |  |  |
| COc1ccc(/C=C\c2cc(Br)c(OC)c(OC)c2)cc1OP(=O)([O-])[O-].[Na+].[Na+] |  |  |  |  |  |  |  |  |  | 0.0034 µg/mL | 0.0046 µg/mL | < 0.01 µg/mL | 0.23 µg/mL | 0.0028 µg/mL | 0.0041 µg/mL | 0.093 µg/mL |  |
| COc1cc(/C=C\c2ccc(OC)c(OP(=O)([O-])[O-])c2OP(=O)([O-])[O-])cc(OC)c1OC.[Na+].[Na+].[Na+].[Na+] |  |  |  |  |  |  |  |  |  | 0.036 µg/mL | 0.034 µg/mL | < 0.01 µg/mL | 0.53 µg/mL | 0.038 µg/mL | 0.024 µg/mL | 1.5 µg/mL |  |
| COc1ccc(/C=C\c2cc(Br)c(OC)c(OC)c2)cc1OP(=O)([O-])[O-].[Li+].[Li+] |  |  |  |  |  |  |  |  |  | 0.003 µg/mL | 0.0066 µg/mL | < 0.01 µg/mL | 0.11 µg/mL | 0.0026 µg/mL | 0.0039 µg/mL | 0.13 µg/mL |  |
| COc1ccc(/C=C\c2cc(OC)c(OC)c([N+](=O)[O-])c2)cc1[N+](=O)[O-] |  |  |  |  |  |  |  |  |  | 0.59 µg/mL (≈ 1.64 µM) | 0.34 µg/mL (≈ 0.944 µM) | > 10 µg/mL | 0.27 µg/mL (≈ 0.749 µM) | 0.24 µg/mL (≈ 0.666 µM) | 0.37 µg/mL (≈ 1.03 µM) | 0.39 µg/mL (≈ 1.08 µM) |  |
| COc1ccc(/C=C\c2cc(F)c(OC)c(OC)c2)cc1OP(=O)([O-])[O-].[K+].[K+] |  |  |  |  |  |  |  |  |  | 0.0039 µg/mL | 0.0037 µg/mL | 0.0074 µg/mL | > 1 µg/mL | 0.0043 µg/mL | 0.004 µg/mL | 0.548 µg/mL |  |
| COc1ccc(/C=C\c2cc(F)c(OC)c(OC)c2)cc1OP(=O)([O-])[O-].[Na+].[Na+] |  |  |  |  |  |  |  |  |  | 0.0051 µg/mL | 0.0036 µg/mL | 0.0298 µg/mL | 1.5 µg/mL | 0.0094 µg/mL | 0.0044 µg/mL | 0.59 µg/mL | 16 µg/mL |
| COc1ccc(/C=C\c2cc(Br)c(OC)c(OC)c2)cc1OP(=O)([O-])[O-].[Rb+].[Rb+] |  |  |  |  |  |  |  |  |  | 0.023 µg/mL | 0.042 µg/mL | < 0.01 µg/mL | 2.6 µg/mL | 0.041 µg/mL | 0.043 µg/mL | 0.56 µg/mL |  |
| COc1ccc(/C=C/c2cc(O)c(OC)c(OC)c2)cc1[N+](=O)[O-] |  |  |  |  |  |  |  |  |  | 0.41 µg/mL (≈ 1.24 µM) | 0.36 µg/mL (≈ 1.09 µM) | 0.224 µg/mL (≈ 0.676 µM) | 1.2 µg/mL (≈ 3.62 µM) | 0.25 µg/mL (≈ 0.755 µM) | 0.56 µg/mL (≈ 1.69 µM) | 1.1 µg/mL (≈ 3.32 µM) |  |
| COc1ccc(/C=C\c2cc(Br)c(OC)c(OC)c2)cc1OP(=O)([O-])[O-].[Cs+].[Cs+] |  |  |  |  |  |  |  |  |  | 0.0064 µg/mL | 0.0079 µg/mL | < 0.01 µg/mL | 0.48 µg/mL | 0.0066 µg/mL | 0.0044 µg/mL | 0.15 µg/mL |  |
| COc1ccc(/C=C\c2cc(O)c(OC)c(OC)c2)cc1[N+](=O)[O-] |  |  |  |  |  |  |  |  |  | 0.62 µg/mL (≈ 1.87 µM) | 0.39 µg/mL (≈ 1.18 µM) | 0.402 µg/mL (≈ 1.21 µM) | 1.8 µg/mL (≈ 5.43 µM) | 0.31 µg/mL (≈ 0.936 µM) | 0.49 µg/mL (≈ 1.48 µM) | 2.5 µg/mL (≈ 7.55 µM) |  |
| COc1ccc(/C=C\c2cc(Br)c(OC)c(OC)c2)cc1OP(=O)([O-])[O-].[Mg+2] |  |  |  |  |  |  |  |  |  | 0.0053 µg/mL | 0.0045 µg/mL | < 0.01 µg/mL | 0.27 µg/mL | 0.0039 µg/mL | 0.0045 µg/mL | 0.074 µg/mL |  |
| COc1ccc(/C=C\c2cc(Br)c(OC)c(OC)c2)cc1OP(=O)([O-])[O-].[K+].[K+] |  |  |  |  |  |  |  |  |  | 0.0032 µg/mL | 0.0028 µg/mL | < 0.01 µg/mL | 0.24 µg/mL | 0.0029 µg/mL | 0.0035 µg/mL | 0.2 µg/mL |  |
